Source: ChEMBL document CHEMBL3739295, “Cadinane-Type Sesquiterpenoids from Heterotheca inuloides: Absolute Configuration and Anti-inflammatory Activity” (J Nat Prod, 2015)
Activity calls are given as the source filed them. The rule behind the calls is not given here.

Tests used:
Mus musculus [1] = experiment: Anti-inflammatory activity in TPA-induced mouse ear edema model assessed as inhibition of ear edema; type: functional, organism-based
In short: (§1)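 In vivo 12-O-tetradecanoylphorbol 13-acetate (TPA)-induced ear edema in mice. Animals were handled under Mexican Official Norm MON-062-Z00-1999.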

Mus musculus [2] = experiment: Anti-inflammatory activity in TPA-induced mouse ear edema model assessed as inhibition of ear edema at 1 umol/ear; type: functional; in short: as §1

SMILES | IC50 (Mus musculus [1]) | inhibition (Mus musculus [2]) | inhibition (INH) (Mus musculus [2])
CC1=CC[C@H](C(C)C)[C@H]2C=C(C(=O)O)CC=C12 | > 1 µmol | inactive | 
CC1=C[C@](O)(C(C)C)C(=O)c2cc(C)c(O)cc21 | > 1 µmol | Active | 
Cc1ccc2c(c1)C(=O)C(C(C)C)=C[C@@]2(C)O | > 1 µmol | Active | 
CC1=C2CCC(C(=O)O)=C[C@@H]2[C@@H](C(C)C)CC1 | > 1 µmol |  | 21.51%
CC(C)[C@H]1CC[C@@](C)(O)c2ccc(C(=O)O)cc21 | > 1 µmol | Active | 

Further lines, with some results ahead:

IC50 (Mus musculus [1]) | SMILES | inhibition (Mus musculus [2]) | inhibition (INH) (Mus musculus [2])
> 228 µg | Cc1cc2c(C(C)C)ccc(C=O)c2cc1O |  | 43.14%
> 1 µmol | COc1c(C(C)C)cc(C)c2ccc(C)cc12 |  | 15.32%
> 1 µmol | CC1=CC[C@H](C(C)C)c2cc(C(=O)O)ccc21 |  | 12.93%
